In test [1] the test system is Globisporangium debaryanum. The test can be described thus: Antifungal activity against Pythium debaryanum assessed as inhibition of fungal growth. In kind it is functional. As to conditions: read-out: ED50 (the source's name). An outline of the steps:
(§1)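 Poisoned food technique on PDA, final 250, 125, 100, 50, 25 and 10 µg/mL, diluted in acetone from a 1000 µg/mL stock; acetone-only control. A 5 mm × 5 mm plug from the growing edge of a 2-week-old colony was placed at plate centre and incubated at 28 °C until control plates were nearly fully grown. Colony diameter was measured; four replicates per treatment. Inhibition was Abbott-corrected and ED50 taken by probit analysis.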

The test system of the next test is Pythium aphanidermatum. Kind of test: Antifungal activity against Pythium aphanidermatum assessed as inhibition of fungal growth. As to conditions: read-out: ED50 (the source's name). In kind it is functional. An outline of the steps:
as §1

For test [2], the system named is Macrophomina phaseolina. The test can be described thus: Antifungal activity against Macrophomina phaseolina assessed as inhibition of fungal growth. As to conditions: read-out: ED50 (the source's name). It counts as functional. The method in brief: as §1
In test [3] the test system is Macrophomina phaseolina. Kind of test: Antifungal activity against Rhizoctonia bataticola assessed as inhibition of fungal growth. In kind it is functional. The settings on record: read-out: ED50 (the source's name). An outline of the steps:
as §1

In another test the test system is Rhizoctonia solani. The test can be described thus: Antifungal activity against Rhizoctonia solani Nees assessed as inhibition of fungal growth. It counts as functional. The settings on record: read-out: ED50 (the source's name). The method in brief: as §1
For test [4], the system named is Athelia rolfsii. The test can be described thus: Antifungal activity against Athelia rolfsii assessed as inhibition of fungal growth. It counts as functional. As to conditions: Agroathelia rolfsii; read-out: ED50 (the source's name). An outline of the steps:
as §1

Test [5] deals with Athelia rolfsii. The test can be described thus: Antifungal activity against Athelia rolfsii in tomato plants grown on fungal infested soil assessed as healthy tomato plants stands at 5 % aqueous emulsion of compound measured 35 days after transplanting. In kind it is functional, Agroathelia rolfsii. An outline of the steps:
(§2)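 Tomato greenhouse test. S. rolfsii was grown in potato dextrose broth, then held in water at 20 °C for 3-4 weeks. Inoculum was mixed into autoclaved composted soil (10 flasks per 2.5 kg) and kept about 5-7 days at roughly 25 °C. Aqueous emulsion was incorporated at 5.0 mL per 150 cm3 of soil. Wilting and mortality were scored weekly after transplanting and given as the proportion of symptomless plants. Controls were uninfested soil and infested untreated soil; analysed as repeated measures ANOVA.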

The test system of test [6] is Athelia rolfsii. The test can be described thus: Antifungal activity against Athelia rolfsii in tomato plants grown on fungal infested soil assessed as healthy tomato plants stands at 10 % aqueous emulsion of compound measured 35 days after transplanting. It counts as functional, Agroathelia rolfsii. An outline of the steps: as §2
Test [7] has as its system Athelia rolfsii. The test can be described thus: Antifungal activity against Athelia rolfsii in tomato plants grown on fungal infested soil assessed as healthy tomato plants stands at 1 % aqueous emulsion of compound measured 35 days after transplanting. In kind it is functional, organism-based. The settings on record: Agroathelia rolfsii. The method in brief: as §2
Test [8] relates to Athelia rolfsii. Kind of test: Antifungal activity against Athelia rolfsii in tomato plants grown on fungal infested soil assessed as healthy tomato plants stands at 1 % aqueous emulsion of compound measured 7 days after transplanting. In kind it is functional, Agroathelia rolfsii. The method in brief: as §2
For test [9], the system named is Athelia rolfsii. The test can be described thus: Antifungal activity against Athelia rolfsii in tomato plants grown on fungal infested soil assessed as healthy tomato plants stands at 0.364 mL ai/150 cm3 of soil measured 35 days after transplanting. It counts as functional, Agroathelia rolfsii. An outline of the steps:
(§3)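 Greenhouse tomato seedlings in sieved, autoclaved composted soil infested with S. rolfsii chlamydospore inoculum (potato dextrose broth, 27 °C 7 days, then water, 20 °C 3-4 weeks; 10 flasks per 2.5 kg soil; incubated ~25 °C 5-7 days). Moistened infested soil treated with fungicide per 150 cm3 soil. Checks were uninfested soil and untreated infested soil. Wilting and mortality scored weekly to 35 days; proportion symptomless plants; repeated-measures ANOVA.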

In test [10] the test system is Athelia rolfsii. Kind of test: Antifungal activity against Athelia rolfsii in tomato plants grown on fungal infested soil assessed as healthy tomato plants stands at 1.46 mL ai/150 cm3 of soil measured 35 days after transplanting. In kind it is functional, Agroathelia rolfsii. An outline of the steps: as §3
In test [11] the test system is Athelia rolfsii. Kind of test: Antifungal activity against Athelia rolfsii in tomato plants grown on fungal infested soil assessed as healthy tomato plants stands at 0.728 mL ai/150 cm3 of soil measured 35 days after transplanting. In kind it is functional, Agroathelia rolfsii. The method in brief: as §3

In brackets after ≈: the same amount, converted by molar mass. Activity calls are given as the source filed them. No cut-off for these calls is given here.

Here are results for 19 molecules from ChEMBL document CHEMBL3045854, “Antifungal activity of 4-methyl-6-alkyl-2H-pyran-2-ones” (2006).

In the case of `Cc1cc(CC(C)C)oc(=O)c1`, the EC50 is 37 µg/mL (≈ 223 µM) in test [1]; 52.4 µg/mL (≈ 315 µM) in the test on Pythium aphanidermatum; 47.3 µg/mL (≈ 284 µM) in the test on Macrophomina phaseolina [2]; 68.4 µg/mL (≈ 412 µM) in the test with Macrophomina phaseolina [3]; 48.7 µg/mL (≈ 293 µM) with Rhizoctonia solani; 39.5 µg/mL (≈ 237 µM) in the test on Athelia rolfsii [4].

Consider `CCCCCCCc1cc(C)cc(=O)o1`, for which the EC50 was found to be 71.7 µg/mL (≈ 344 µM) in test [1]; 74.6 µg/mL (≈ 358 µM) with Pythium aphanidermatum; 82.2 µg/mL (≈ 394 µM) in the test with Macrophomina phaseolina [2]; 47 µg/mL (≈ 226 µM) in the test with Macrophomina phaseolina [3]; 45 µg/mL (≈ 216 µM) in the test on Rhizoctonia solani; 30.7 µg/mL (≈ 147 µM) in the test on Athelia rolfsii [4].

As to `CCCCC(CC)c1cc(C)cc(=O)o1` (stereo not given), the EC50 was 151 µg/mL (≈ 725 µM) in test [1]; 277 µg/mL (≈ 1330 µM) in the test on Pythium aphanidermatum; 262 µg/mL (≈ 1260 µM) with Macrophomina phaseolina [2]; 303 µg/mL (≈ 1460 µM) with Macrophomina phaseolina [3]; 184 µg/mL (≈ 882 µM) in the test on Rhizoctonia solani; 349 µg/mL (≈ 1680 µM) in the test on Athelia rolfsii [4].

`CCCCc1cc(C)cc(=O)o1`: the EC50 in test [1] was 143 µg/mL (≈ 859 µM); with Pythium aphanidermatum, 227 µg/mL (≈ 1370 µM); with Macrophomina phaseolina [2] it was 235 µg/mL (≈ 1410 µM); in the test on Macrophomina phaseolina [3], 212 µg/mL (≈ 1280 µM); in the test with Rhizoctonia solani, 50.1 µg/mL (≈ 301 µM); with Athelia rolfsii [4], 78 µg/mL (≈ 469 µM).

Turning to `CCCc1cc(C)cc(=O)o1`, the EC50 in test [1] worked out at 288 µg/mL (≈ 1890 µM); in the test with Pythium aphanidermatum it was 573 µg/mL (≈ 3760 µM); with Macrophomina phaseolina [2], 329 µg/mL (≈ 2160 µM); with Macrophomina phaseolina [3], 562 µg/mL (≈ 3700 µM); in the test on Rhizoctonia solani, 149 µg/mL (≈ 982 µM); in the test with Athelia rolfsii [4], 251 µg/mL (≈ 1650 µM).

On to `CCCCCc1cc(C)cc(=O)o1`, for which the EC50 amounted to 20.6 µg/mL (≈ 114 µM) in [1]; 39.1 µg/mL (≈ 217 µM) in the test on Pythium aphanidermatum; 36.8 µg/mL (≈ 204 µM) with Macrophomina phaseolina [2]; 34.2 µg/mL (≈ 190 µM) with Macrophomina phaseolina [3]; 34.5 µg/mL (≈ 191 µM) with Rhizoctonia solani; 22.4 µg/mL (≈ 125 µM) with Athelia rolfsii [4].

Take `Cc1cc(C(C)C)oc(=O)c1`: the EC50 in [1] stood at 437 µg/mL (≈ 2870 µM); with Pythium aphanidermatum it was 475 µg/mL (≈ 3120 µM); with Macrophomina phaseolina [2] it was 1210 µg/mL (≈ 7930 µM); in the test with Macrophomina phaseolina [3], 403 µg/mL (≈ 2650 µM); with Rhizoctonia solani, 437 µg/mL (≈ 2870 µM); in the test on Athelia rolfsii [4], 313 µg/mL (≈ 2060 µM).

In the case of `CCCCC(O)(Cn1cncn1)c1ccc(Cl)cc1Cl` (stereo not given) [HEXACONAZOLE], the EC50 in test [1] worked out at 12.3 µg/mL (≈ 39.1 µM); with Pythium aphanidermatum, 8.47 µg/mL (≈ 27 µM); in the test on Macrophomina phaseolina [2] it was 10.5 µg/mL (≈ 33.5 µM); with Macrophomina phaseolina [3], 4.36 µg/mL (≈ 13.9 µM); with Rhizoctonia solani, 13 µg/mL (≈ 41.2 µM); in the test on Athelia rolfsii [4], 18.3 µg/mL (≈ 58.4 µM).

Regarding `Cc1cc(C)oc(=O)c1`, the EC50 was determined as 1140 µg/mL (≈ 9190 µM) in test [1]; 451 µg/mL (≈ 3630 µM) in the test on Pythium aphanidermatum; 824 µg/mL (≈ 6630 µM) with Macrophomina phaseolina [2]; 1190 µg/mL (≈ 9550 µM) in the test on Macrophomina phaseolina [3]; 493 µg/mL (≈ 3970 µM) with Rhizoctonia solani; 713 µg/mL (≈ 5740 µM) with Athelia rolfsii [4].

Regarding `CCc1cc(C)cc(=O)o1`, the EC50 in test [1] amounted to 580 µg/mL (≈ 4200 µM); in the test with Pythium aphanidermatum, 408 µg/mL (≈ 2950 µM); with Macrophomina phaseolina [2], 267 µg/mL (≈ 1940 µM); with Macrophomina phaseolina [3], 626 µg/mL (≈ 4530 µM); in the test with Rhizoctonia solani it was 690 µg/mL (≈ 5000 µM); in the test on Athelia rolfsii [4] it was 665 µg/mL (≈ 4820 µM).

As for `CCCCCCc1cc(C)cc(=O)o1`, the Activity was greater than 60% in the test with Athelia rolfsii [5], 92.4% with Athelia rolfsii [6] and 20% with Athelia rolfsii [8]. The outcome in the test with Athelia rolfsii [7] was inactive. For the same molecule, the EC50 was 14.9 µg/mL (≈ 76.7 µM) in [1]; 16.6 µg/mL (≈ 85.5 µM) in the test with Pythium aphanidermatum; 31 µg/mL (≈ 159 µM) in the test with Macrophomina phaseolina [2]; 24.5 µg/mL (≈ 126 µM) in the test with Macrophomina phaseolina [3]; 18.7 µg/mL (≈ 96 µM) with Rhizoctonia solani; 15.1 µg/mL (≈ 77.7 µM) in the test with Athelia rolfsii [4].

Regarding `CCCCCCCCCCc1cc(C)cc(=O)o1`, the EC50 came out at 594 µg/mL (≈ 2370 µM) in test [1]; 287 µg/mL (≈ 1150 µM) in the test with Pythium aphanidermatum; 548 µg/mL (≈ 2190 µM) in the test on Macrophomina phaseolina [2]; 649 µg/mL (≈ 2590 µM) with Macrophomina phaseolina [3]; 267 µg/mL (≈ 1070 µM) in the test with Rhizoctonia solani; 562 µg/mL (≈ 2250 µM) with Athelia rolfsii [4].

Consider `CCCCCCCCc1cc(C)cc(=O)o1`, for which the EC50 in test [1] is 175 µg/mL (≈ 786 µM); with Pythium aphanidermatum it was 124 µg/mL (≈ 557 µM); in the test with Macrophomina phaseolina [2], 164 µg/mL (≈ 737 µM); in the test with Macrophomina phaseolina [3], 132 µg/mL (≈ 595 µM); in the test with Rhizoctonia solani, 116 µg/mL (≈ 521 µM); in the test on Athelia rolfsii [4], 122 µg/mL (≈ 548 µM).

`COCC(=O)N(c1c(C)cccc1C)C(C)C(=O)OC` (stereo not given) [METALAXYL]: the Activity in the test with Athelia rolfsii [9] was determined as 34.3 µg/mL; with Athelia rolfsii [10] it was 90.3 µg/mL; in the test on Athelia rolfsii [11] it was 60 µg/mL.

For the molecule `C/C=C/c1cc(C)cc(=O)o1`, the EC50 in [1] came to 95.5 µg/mL (≈ 636 µM); in the test on Pythium aphanidermatum it was 102 µg/mL (≈ 680 µM); with Macrophomina phaseolina [2], 276 µg/mL (≈ 1840 µM); with Macrophomina phaseolina [3], 361 µg/mL (≈ 2400 µM); in the test with Rhizoctonia solani, 294 µg/mL (≈ 1950 µM); with Athelia rolfsii [4], 404 µg/mL (≈ 2690 µM).

Consider `C=C(C)c1cc(C)cc(=O)o1`, for which the EC50 was determined as 189 µg/mL (≈ 1260 µM) in test [1]; 337 µg/mL (≈ 2240 µM) in the test on Pythium aphanidermatum; 338 µg/mL (≈ 2250 µM) in the test with Macrophomina phaseolina [2]; 374 µg/mL (≈ 2490 µM) with Macrophomina phaseolina [3]; 206 µg/mL (≈ 1370 µM) in the test on Rhizoctonia solani; 180 µg/mL (≈ 1200 µM) in the test with Athelia rolfsii [4].

On to `CC(C)=Cc1cc(C)cc(=O)o1`, for which the EC50 in test [1] stood at 264 µg/mL (≈ 1610 µM); with Pythium aphanidermatum it was 206 µg/mL (≈ 1250 µM); in the test on Macrophomina phaseolina [2], 377 µg/mL (≈ 2300 µM); in the test with Macrophomina phaseolina [3], 328 µg/mL (≈ 2000 µM); in the test on Rhizoctonia solani, 286 µg/mL (≈ 1740 µM); with Athelia rolfsii [4] it was 323 µg/mL (≈ 1960 µM).

In the case of `Cc1cc(CCl)oc(=O)c1`, the EC50 is 102 µg/mL (≈ 643 µM) in test [1]; 122 µg/mL (≈ 769 µM) in the test with Pythium aphanidermatum; 72.1 µg/mL (≈ 455 µM) in the test with Macrophomina phaseolina [2]; 111 µg/mL (≈ 701 µM) in the test with Macrophomina phaseolina [3]; 22.8 µg/mL (≈ 143 µM) in the test with Rhizoctonia solani; 46.9 µg/mL (≈ 296 µM) in the test with Athelia rolfsii [4].

For `CCCCCCCCCc1cc(C)cc(=O)o1`, the EC50 in [1] stood at 284 µg/mL (≈ 1200 µM); with Pythium aphanidermatum, 204 µg/mL (≈ 863 µM); in the test on Macrophomina phaseolina [2] it was 352 µg/mL (≈ 1490 µM); in the test with Macrophomina phaseolina [3], 213 µg/mL (≈ 900 µM); with Rhizoctonia solani, 130 µg/mL (≈ 551 µM); in the test with Athelia rolfsii [4] it was 397 µg/mL (≈ 1680 µM).
